Experimental data reported in ChEMBL document CHEMBL2424622, “Development of amino-pyrimidine inhibitors of c-Jun N-terminal kinase (JNK): kinase profiling guided optimization of a 1,2,3-benzotriazole lead” (Bioorg Med Chem Lett, 2013).

Tests used:
[1] = target: T1, Ephrin type-A receptor 1 (Homo sapiens) (UniProt P21709); test: Competitive binding affinity to EPHA1 (unknown origin) at 10 uM in presence of ATP relative to control
T1 sequence (whole entry): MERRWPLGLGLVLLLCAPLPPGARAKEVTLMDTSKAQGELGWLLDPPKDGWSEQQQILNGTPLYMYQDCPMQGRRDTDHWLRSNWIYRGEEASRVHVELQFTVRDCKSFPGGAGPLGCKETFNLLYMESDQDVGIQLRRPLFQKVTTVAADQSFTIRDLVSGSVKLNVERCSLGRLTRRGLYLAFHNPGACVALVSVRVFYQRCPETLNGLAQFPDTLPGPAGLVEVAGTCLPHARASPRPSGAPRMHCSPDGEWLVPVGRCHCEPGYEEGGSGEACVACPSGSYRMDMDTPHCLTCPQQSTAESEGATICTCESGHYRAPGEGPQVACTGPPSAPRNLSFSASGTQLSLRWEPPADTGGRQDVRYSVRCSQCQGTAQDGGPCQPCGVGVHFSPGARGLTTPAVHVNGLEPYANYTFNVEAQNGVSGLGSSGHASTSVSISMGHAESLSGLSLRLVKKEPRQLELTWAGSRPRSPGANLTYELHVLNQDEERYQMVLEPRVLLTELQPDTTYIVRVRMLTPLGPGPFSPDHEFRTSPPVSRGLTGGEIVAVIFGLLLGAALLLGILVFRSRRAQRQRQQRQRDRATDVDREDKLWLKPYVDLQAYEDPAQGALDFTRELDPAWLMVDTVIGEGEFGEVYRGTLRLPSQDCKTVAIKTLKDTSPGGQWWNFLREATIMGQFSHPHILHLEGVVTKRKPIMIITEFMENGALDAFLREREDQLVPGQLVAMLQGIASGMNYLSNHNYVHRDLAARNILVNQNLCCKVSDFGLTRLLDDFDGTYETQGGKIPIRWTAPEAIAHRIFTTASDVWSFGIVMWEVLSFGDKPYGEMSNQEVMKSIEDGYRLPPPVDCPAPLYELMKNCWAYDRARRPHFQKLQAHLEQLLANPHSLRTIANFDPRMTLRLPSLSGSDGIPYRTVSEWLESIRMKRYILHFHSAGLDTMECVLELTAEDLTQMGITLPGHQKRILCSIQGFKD
Method in brief: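 In vitro ATP-site competition binding assay, part of profiling against a diverse panel of 128 kinases. Each compound was tested at a single concentration of 10 µM. Kinome selectivity was summarized as S15 selectivity scores.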

[2] = target: Cyclin-dependent kinase 8 (Homo sapiens) (UniProt P49336); test: Competitive binding affinity to CDK8 (unknown origin) at 10 uM in presence of ATP relative to control
[3] = target: Cyclin-dependent kinase 2 (Homo sapiens) (UniProt P24941); test: Competitive binding affinity to CDK2 (unknown origin) at 10 uM in presence of ATP relative to control
Method in brief: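 In vitro ATP-site competition binding assay across a diverse panel of 128 kinases, with each compound tested at a single concentration. Kinase binding is expressed relative to control.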

[4] = target: Serine/threonine-protein kinase 33 (Homo sapiens) (UniProt Q9BYT3); test: Competitive binding affinity to STK33 (unknown origin) at 10 uM in presence of ATP relative to control
[5] = target: Serine/threonine-protein kinase SIK1 (Homo sapiens) (UniProt P57059); test: Competitive binding affinity to SNF1LK (unknown origin) at 10 uM in presence of ATP relative to control
[6] = target: Ribosomal protein S6 kinase alpha-1 (Homo sapiens, UniProt Q15418); test: Competitive binding affinity to RPS6KA1 kinase domain 1 (unknown origin) at 10 uM in presence of ATP relative to control
[7] = target: Protein kinase C eta type (Homo sapiens) (UniProt P24723); test: Competitive binding affinity to PRKCH (unknown origin) at 10 uM in presence of ATP relative to control
[8] = target: T2, Serine/threonine-protein kinase 17B (Homo sapiens) (UniProt O94768); test: Competitive binding affinity to STK17B (unknown origin) at 10 uM in presence of ATP relative to control
T2 sequence (whole entry): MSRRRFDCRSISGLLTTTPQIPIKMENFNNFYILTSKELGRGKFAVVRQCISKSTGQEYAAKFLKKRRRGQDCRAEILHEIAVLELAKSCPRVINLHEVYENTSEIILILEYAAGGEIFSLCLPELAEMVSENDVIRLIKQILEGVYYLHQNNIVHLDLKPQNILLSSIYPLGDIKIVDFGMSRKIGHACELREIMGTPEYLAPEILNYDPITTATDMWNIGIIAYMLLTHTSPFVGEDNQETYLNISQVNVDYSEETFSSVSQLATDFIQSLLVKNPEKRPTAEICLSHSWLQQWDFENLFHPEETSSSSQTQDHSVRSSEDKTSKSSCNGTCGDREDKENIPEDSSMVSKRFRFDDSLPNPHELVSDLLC

Serine/threonine-protein kinase SIK1 (Homo sapiens), sequence (P57059 whole entry, the tested form may be a part): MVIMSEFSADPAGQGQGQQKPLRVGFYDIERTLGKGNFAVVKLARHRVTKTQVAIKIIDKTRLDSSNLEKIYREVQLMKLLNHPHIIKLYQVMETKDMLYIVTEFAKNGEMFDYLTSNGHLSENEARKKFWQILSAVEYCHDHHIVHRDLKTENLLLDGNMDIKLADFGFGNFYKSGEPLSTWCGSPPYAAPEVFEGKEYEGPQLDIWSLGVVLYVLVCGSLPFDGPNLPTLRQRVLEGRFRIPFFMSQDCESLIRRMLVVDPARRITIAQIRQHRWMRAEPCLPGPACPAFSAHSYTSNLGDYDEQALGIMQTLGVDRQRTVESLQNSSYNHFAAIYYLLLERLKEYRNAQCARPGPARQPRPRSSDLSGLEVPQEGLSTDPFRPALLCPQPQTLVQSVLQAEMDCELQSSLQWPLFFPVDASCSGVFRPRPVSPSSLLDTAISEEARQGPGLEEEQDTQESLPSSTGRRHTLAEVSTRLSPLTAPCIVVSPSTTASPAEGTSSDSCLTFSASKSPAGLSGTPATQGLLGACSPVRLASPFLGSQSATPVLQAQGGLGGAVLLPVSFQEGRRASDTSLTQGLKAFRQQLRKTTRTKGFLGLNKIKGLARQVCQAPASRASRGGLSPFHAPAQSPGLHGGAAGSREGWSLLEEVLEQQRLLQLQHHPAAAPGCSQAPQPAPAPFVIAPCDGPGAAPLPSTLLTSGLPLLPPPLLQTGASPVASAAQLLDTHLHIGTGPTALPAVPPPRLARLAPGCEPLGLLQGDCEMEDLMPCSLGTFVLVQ
Serine/threonine-protein kinase 33 (Homo sapiens), sequence (Q9BYT3 whole entry, looked up): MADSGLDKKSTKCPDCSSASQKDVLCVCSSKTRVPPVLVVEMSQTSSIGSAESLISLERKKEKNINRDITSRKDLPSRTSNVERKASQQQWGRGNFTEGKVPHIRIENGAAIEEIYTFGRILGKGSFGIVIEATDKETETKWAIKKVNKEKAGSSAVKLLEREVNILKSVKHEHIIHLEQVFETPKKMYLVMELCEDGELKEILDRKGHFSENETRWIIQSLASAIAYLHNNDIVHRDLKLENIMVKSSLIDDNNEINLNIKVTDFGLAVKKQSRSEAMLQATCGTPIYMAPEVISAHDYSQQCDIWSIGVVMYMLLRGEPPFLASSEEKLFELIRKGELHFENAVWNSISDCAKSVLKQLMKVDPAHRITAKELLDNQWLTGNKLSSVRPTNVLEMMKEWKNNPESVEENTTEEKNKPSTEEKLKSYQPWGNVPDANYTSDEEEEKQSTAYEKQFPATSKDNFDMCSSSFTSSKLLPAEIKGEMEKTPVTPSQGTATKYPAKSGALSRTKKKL
Cyclin-dependent kinase 8 (Homo sapiens), sequence (P49336 whole entry): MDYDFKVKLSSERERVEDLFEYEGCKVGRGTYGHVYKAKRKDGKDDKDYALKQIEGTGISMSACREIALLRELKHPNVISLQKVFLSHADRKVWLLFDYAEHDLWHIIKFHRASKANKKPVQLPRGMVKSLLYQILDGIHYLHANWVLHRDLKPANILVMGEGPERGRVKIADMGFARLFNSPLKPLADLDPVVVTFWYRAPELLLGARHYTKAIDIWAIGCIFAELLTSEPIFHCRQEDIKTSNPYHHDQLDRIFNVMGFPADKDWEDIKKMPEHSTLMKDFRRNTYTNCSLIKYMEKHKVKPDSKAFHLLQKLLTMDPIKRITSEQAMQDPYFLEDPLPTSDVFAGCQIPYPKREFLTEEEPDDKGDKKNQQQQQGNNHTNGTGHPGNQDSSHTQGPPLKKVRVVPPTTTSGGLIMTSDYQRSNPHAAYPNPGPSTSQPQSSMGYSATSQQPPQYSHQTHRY
Ribosomal protein S6 kinase alpha-1, sequence (Q15418 whole entry, the tested form may be a part): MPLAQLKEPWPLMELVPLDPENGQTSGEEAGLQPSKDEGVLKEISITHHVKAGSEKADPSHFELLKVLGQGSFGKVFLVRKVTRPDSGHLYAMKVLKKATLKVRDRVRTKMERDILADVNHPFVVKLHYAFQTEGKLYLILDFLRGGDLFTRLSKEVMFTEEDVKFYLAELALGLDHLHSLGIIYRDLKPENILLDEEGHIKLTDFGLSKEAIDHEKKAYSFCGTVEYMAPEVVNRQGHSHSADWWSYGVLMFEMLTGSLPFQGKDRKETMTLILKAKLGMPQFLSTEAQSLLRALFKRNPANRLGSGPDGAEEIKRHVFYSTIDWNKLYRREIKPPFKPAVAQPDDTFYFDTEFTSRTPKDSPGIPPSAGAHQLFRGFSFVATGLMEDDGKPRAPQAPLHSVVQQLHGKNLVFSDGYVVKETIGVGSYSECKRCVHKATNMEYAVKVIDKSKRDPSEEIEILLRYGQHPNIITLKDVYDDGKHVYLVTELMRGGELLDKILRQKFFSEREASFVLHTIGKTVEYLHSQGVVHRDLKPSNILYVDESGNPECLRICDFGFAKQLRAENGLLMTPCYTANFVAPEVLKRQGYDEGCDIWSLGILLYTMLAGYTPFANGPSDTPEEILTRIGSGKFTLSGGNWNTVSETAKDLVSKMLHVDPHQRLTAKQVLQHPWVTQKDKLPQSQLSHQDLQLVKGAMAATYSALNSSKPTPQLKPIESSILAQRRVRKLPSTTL
Protein kinase C eta type (Homo sapiens), sequence (P24723 whole entry): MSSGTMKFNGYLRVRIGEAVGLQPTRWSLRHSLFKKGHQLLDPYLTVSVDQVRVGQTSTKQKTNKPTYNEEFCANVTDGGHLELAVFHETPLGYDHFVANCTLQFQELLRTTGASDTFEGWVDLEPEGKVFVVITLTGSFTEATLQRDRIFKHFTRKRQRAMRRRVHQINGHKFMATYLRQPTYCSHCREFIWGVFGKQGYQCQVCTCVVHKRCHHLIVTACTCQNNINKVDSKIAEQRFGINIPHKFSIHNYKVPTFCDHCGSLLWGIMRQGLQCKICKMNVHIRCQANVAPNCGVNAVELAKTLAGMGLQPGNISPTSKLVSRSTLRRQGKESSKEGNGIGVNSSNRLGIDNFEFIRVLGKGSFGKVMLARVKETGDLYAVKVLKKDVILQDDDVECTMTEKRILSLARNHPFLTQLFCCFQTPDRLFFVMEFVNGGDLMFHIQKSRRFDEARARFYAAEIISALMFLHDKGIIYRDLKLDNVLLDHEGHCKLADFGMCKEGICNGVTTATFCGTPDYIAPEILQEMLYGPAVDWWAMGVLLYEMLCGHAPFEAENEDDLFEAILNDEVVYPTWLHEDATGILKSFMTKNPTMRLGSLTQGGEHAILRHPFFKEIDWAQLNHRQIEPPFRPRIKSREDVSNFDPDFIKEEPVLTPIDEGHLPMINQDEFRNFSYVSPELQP

Structure (SMILES): O[C@H]1CC[C@H](Nc2nccc(-n3nnc4ccccc43)n2)CC1
- inhibition [1]: < 50%
- inhibition [2]: 82%
- inhibition [3]: 94%
- inhibition [4]: 75%
- inhibition [5]: < 50%
- inhibition [6]: 100%
- inhibition [7]: < 50%

Structure (SMILES): CS(=O)(=O)CCCOc1cccc2c1ccn2-c1ccnc(N[C@H]2CC[C@H](C(=O)N3CCC(O)CC3)CC2)n1
- inhibition [6]: > 85%

Structure (SMILES): O[C@H]1CC[C@H](Nc2nccc(-n3ncc4ccccc43)n2)CC1
- inhibition [1]: < 50%
- inhibition [2]: < 50%
- inhibition [3]: 94%
- inhibition [4]: 78%
- inhibition [5]: < 50%
- inhibition [6]: 91%
- inhibition [7]: < 50%

Structure (SMILES): O[C@H]1CC[C@H](Nc2nccc(-c3n[nH]c4ccccc34)n2)CC1
- inhibition [1]: < 50%
- inhibition [3]: 100%
- inhibition [4]: 98%
- inhibition [7]: < 50%
- inhibition [8]: 99%

Structure (SMILES): O[C@H]1CC[C@H](Nc2nccc(-n3ccc4ccccc43)n2)CC1
- inhibition [1]: < 50%
- inhibition [2]: < 50%
- inhibition [3]: 90%
- inhibition [4]: < 50%
- inhibition [5]: < 50%
- inhibition [6]: 66%
- inhibition [7]: < 50%

Structure (SMILES): O=C([C@H]1CC[C@H](Nc2nccc(-n3nnc4ccccc43)n2)CC1)N1CCOCC1
- inhibition [8]: < 50%

Structure (SMILES): N[C@H]1CC[C@H](Nc2nccc(-n3nnc4ccccc43)n2)CC1
- inhibition [8]: 92%
